Calls of active or inactive are those of the source. No cut-off for these calls is given here.
Columns and labels:
[1] = system: Human immunodeficiency virus 1; assay: Antiviral activity against HIV1 in human MT4 cells assessed as prevention of virus-induced cytopathogenicity; format: functional, organism-based
Procedure, shortened: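 MT-4 cells, 1 × 10⁴ per well, with serial compound dilutions from a 100 mM DMSO stock. Infected with HIV-1 at 100 CCID50. Four-day incubation at 37 °C, then viable cells measured by MTT. Read-out is inhibition of virus-induced cytopathogenicity, assessed at non-cytotoxic concentrations.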

HOP-62 = assay: Growth inhibition of human HOP62 cells after 48 hrs by sulforhodamine B assay; format: functional; details: HOP-62, 48 h
Procedure, shortened: (§1)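 NCI screen panel. Five 10-fold concentrations from 10^-4 to 10^-8 M. Exposure for the last 48 h of a 72 h incubation. Growth estimated by sulforhodamine B protein assay. GI50 is the concentration giving 50% growth inhibition. Where that level was not reached or was exceeded, the value is given as above or below the highest or lowest concentration tested.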

NCI-H460 = assay: Growth inhibition of human NCI-H460 cells after 48 hrs by sulforhodamine B assay; format: functional; details: NCI-H460, 48 h; procedure, shortened: as §1
PC-3 = assay: Growth inhibition of human PC3 cells after 48 hrs by sulforhodamine B assay; format: functional; details: PC-3, 48 h; procedure, shortened: as §1
UACC-62 = assay: Growth inhibition of human UACC62 cells after 48 hrs by sulforhodamine B assay; format: functional; details: UACC-62, 48 h
Procedure, shortened: (§2)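 NCI in vitro panel screen. Compounds tested at five 10-fold dilutions, 10^-4 to 10^-8 M. Cells in 96-well plates were exposed for the last 48 h of a 72 h incubation. Viability/growth was read by sulforhodamine B protein assay. GI50 is the concentration giving 50% growth inhibition. Values beyond the tested range are reported as greater or less than the maximum or minimum concentration.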

M14 = assay: Growth inhibition of human M14 cells after 48 hrs by sulforhodamine B assay; format: functional; details: M14, 48 h; procedure, shortened: as §1
SK-OV-3 = assay: Growth inhibition of human SKOV3 cells after 48 hrs by sulforhodamine B assay; format: functional; details: SK-OV-3, 48 h; procedure, shortened: as §1
UACC-257 = assay: Growth inhibition of human UACC257 cells after 48 hrs by sulforhodamine B assay; format: functional; details: UACC-257, 48 h; procedure, shortened: as §2
SR = assay: Growth inhibition of human SR cells after 48 hrs by sulforhodamine B assay; format: functional; procedure, shortened: as §2
LOX IMVI = assay: Growth inhibition of human LOXIMVI cells after 48 hrs by sulforhodamine B assay; format: functional; procedure, shortened: as §1
MDA-MB-231 = assay: Growth inhibition of human MDA-MB-231 cells after 48 hrs by sulforhodamine B assay; format: functional; details: MDA-MB-231, 48 h; procedure, shortened: as §1
HT-29 = assay: Growth inhibition of human HT-29 cells after 48 hrs by sulforhodamine B assay; format: functional; details: HT-29, 48 h; procedure, shortened: as §1
NCI-H23 = assay: Growth inhibition of human NCI-H23 cells after 48 hrs by sulforhodamine B assay; format: functional; details: NCI-H23, 48 h; procedure, shortened: as §1
NCI/ADR-RES = assay: Growth inhibition of human NCI/ADR-RES cells after 48 hrs by sulforhodamine B assay; format: functional; procedure, shortened: as §1
U-251 = assay: Growth inhibition of human U251 cells after 48 hrs by sulforhodamine B assay; format: functional; details: U-251, 48 h; procedure, shortened: as §2
SW-620 = assay: Growth inhibition of human SW620 cells after 48 hrs by sulforhodamine B assay; format: functional; details: SW-620, 48 h; procedure, shortened: as §2
OVCAR-3 = assay: Growth inhibition of human OVCAR-3 cells after 48 hrs by sulforhodamine B assay; format: functional; details: OVCAR-3, 48 h; procedure, shortened: as §1
HCT-116 = assay: Growth inhibition of human HCT116 cells after 48 hrs by sulforhodamine B assay; format: functional; details: HCT-116, 48 h; procedure, shortened: as §1
SN12C = assay: Growth inhibition of human SN12C cells after 48 hrs by sulforhodamine B assay; format: functional; procedure, shortened: as §2
COLO 205 = assay: Growth inhibition of human COLO205 cells after 48 hrs by sulforhodamine B assay; format: functional; details: COLO 205, 48 h; procedure, shortened: as §1
CAKI-1 = assay: Growth inhibition of human Caki1 cells after 48 hrs by sulforhodamine B assay; format: functional; details: CAKI-1, 48 h; procedure, shortened: as §1
EKVX = assay: Growth inhibition of human EKVX cells after 48 hrs by sulforhodamine B assay; format: functional; procedure, shortened: as §1
SK-MEL-2 = assay: Growth inhibition of human SK-MEL-2 cells after 48 hrs by sulforhodamine B assay; format: functional; details: SK-MEL-2, 48 h; procedure, shortened: as §1
DU-145 = assay: Growth inhibition of human DU145 cells after 48 hrs by sulforhodamine B assay; format: functional; details: DU-145, 48 h; procedure, shortened: as §1
Malme-3M = assay: Growth inhibition of human MALME-3M cells after 48 hrs by sulforhodamine B assay; format: functional; procedure, shortened: as §1
SF-268 = assay: Growth inhibition of human SF268 cells after 48 hrs by sulforhodamine B assay; format: functional; details: SF-268, 48 h; procedure, shortened: as §1
OVCAR-4 = assay: Growth inhibition of human OVCAR4 cells after 48 hrs by sulforhodamine B assay; format: functional; details: OVCAR-4, 48 h; procedure, shortened: as §1
HOP-92 = assay: Growth inhibition of human HOP92 cells after 48 hrs by sulforhodamine B assay; format: functional; details: HOP-92, 48 h; procedure, shortened: as §1
HL-60(TB) = assay: Growth inhibition of human HL-60(TB) cells after 48 hrs by sulforhodamine B assay; format: functional; details: HL-60, 48 h
Procedure, shortened: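 NCI 60-cell-line screen protocol: cells exposed to compound at five 10-fold dilutions from 10^-4 to 10^-8 M for the last 48 h of a 72 h incubation. Sulforhodamine B protein assay estimated viability/growth. GI50 (50% growth inhibition) derived; where not reached or exceeded, reported as greater or less than the highest or lowest concentration tested.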

BT-549 = assay: Growth inhibition of human BT549 cells after 48 hrs by sulforhodamine B assay; format: functional; details: BT-549, 48 h; procedure, shortened: as §1
NCI-H522 = assay: Growth inhibition of human NCI-H522 cells after 48 hrs by sulforhodamine B assay; format: functional; details: NCI-H522, 48 h; procedure, shortened: as §1
OVCAR-8 = assay: Growth inhibition of human OVCAR8 cells after 48 hrs by sulforhodamine B assay; format: functional; details: OVCAR-8, 48 h; procedure, shortened: as §1
IGROV-1 = assay: Growth inhibition of human IGROV1 cells after 48 hrs by sulforhodamine B assay; format: functional; details: IGROV-1, 48 h; procedure, shortened: as §1
MOLT-4 = assay: Growth inhibition of human MOLT4 cells after 48 hrs by sulforhodamine B assay; format: functional; details: MOLT-4, 48 h; procedure, shortened: as §1
SK-MEL-28 = assay: Growth inhibition of human SK-MEL-28 cells after 48 hrs by sulforhodamine B assay; format: functional; details: SK-MEL-28, 48 h; procedure, shortened: as §1
HCT-15 = assay: Growth inhibition of human HCT15 cells after 48 hrs by sulforhodamine B assay; format: functional; details: HCT-15, 48 h; procedure, shortened: as §1
A549 = assay: Growth inhibition of human A549 cells after 48 hrs by sulforhodamine B assay; format: functional; details: A549, 48 h; procedure, shortened: as §1
SNB-19 = assay: Growth inhibition of human SNB19 cells after 48 hrs by sulforhodamine B assay; format: functional; details: SNB-19, 48 h; procedure, shortened: as §2
SK-MEL-5 = assay: Growth inhibition of human SK-MEL-5 cells after 48 hrs by sulforhodamine B assay; format: functional; details: SK-MEL-5, 48 h; procedure, shortened: as §1
T47D = assay: Growth inhibition of human T47D cells after 48 hrs by sulforhodamine B assay; format: functional; procedure, shortened: as §2
MT4 = assay: Antiproliferative activity against human MT4 cells assessed as reduction of growth by MTT assay; format: functional, cell-based
Procedure, shortened: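 MT-4 lymphoblastoid T cells (ATCC) in RPMI 1640 with 10% FCS, penicillin/streptomycin, checked for mycoplasma. 1 × 10⁴ mock-infected cells per well with serial dilutions from a 100 mM DMSO stock. Incubated 4 days at 37 °C, viable cells counted by MTT. IC50 versus untreated controls by linear regression. Mean of three separate experiments.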

ACHN = assay: Growth inhibition of human ACHN cells after 48 hrs by sulforhodamine B assay; format: functional; procedure, shortened: as §1
SF-295 = assay: Growth inhibition of human SF295 cells after 48 hrs by sulforhodamine B assay; format: functional; details: SF-295, 48 h; procedure, shortened: as §1
KM12 = assay: Growth inhibition of human KM12 cells after 48 hrs by sulforhodamine B assay; format: functional; details: KM12, 48 h; procedure, shortened: as §1
UO-31 = assay: Growth inhibition of human UO31 cells after 48 hrs by sulforhodamine B assay; format: functional; details: UO-31, 48 h; procedure, shortened: as §2
MDA-MB-435 = assay: Growth inhibition of human MDA-MB-435 cells after 48 hrs by sulforhodamine B assay; format: functional; details: MDA-MB-435, 48 h; procedure, shortened: as §1
RXF 393 = assay: Growth inhibition of human RXF393 cells after 48 hrs by sulforhodamine B assay; format: functional; details: RXF 393, 48 h; procedure, shortened: as §1
[2] = Growth inhibition of human […] cells after 48 hrs by sulforhodamine B assay; format: functional; procedure, shortened: as §1
NCI-H322M = assay: Growth inhibition of human NCI-H322M cells after 48 hrs by sulforhodamine B assay; format: functional; procedure, shortened: as §1
786-0 = assay: Growth inhibition of human 786-0 cells after 48 hrs by sulforhodamine B assay; format: functional; details: 786-0, 48 h; procedure, shortened: as §1
TK-10 = assay: Growth inhibition of human TK10 cells after 48 hrs by sulforhodamine B assay; format: functional; details: TK-10, 48 h; procedure, shortened: as §2
K562 = assay: Growth inhibition of human K562 cells after 48 hrs by sulforhodamine B assay; format: functional; details: K562, 48 h; procedure, shortened: as §1
MCF7 = assay: Growth inhibition of human MCF7 cells after 48 hrs by sulforhodamine B assay; format: functional; details: MCF7, 48 h; procedure, shortened: as §1

For `N#C/C(=C\N1CCNC1=S)C(=O)c1ccccc1`, the Activity [1] was “inactive”.
`N#C/C(=C\N1CCN(C(=O)c2ccco2)C1=S)C(N)=O` showed a GI50 (HOP-62) of 25.6 µM, a GI50 (NCI-H460) of 4 µM and a GI50 (PC-3) of 35.6 µM. The GI50 (UACC-62) was 14 µM, the GI50 (M14) was 16.5 µM and the GI50 (SK-OV-3) was 42.6 µM. It also gave a GI50 (UACC-257) of 23.3 µM, a GI50 (SR) of 3 µM and a GI50 (LOX IMVI) of 2.5 µM. For the same molecule, the GI50 (MDA-MB-231) was 13.1 µM, the GI50 (HT-29) was 24.1 µM and the GI50 (NCI-H23) was 21.4 µM. The GI50 (NCI/ADR-RES) was 25.4 µM, the GI50 (U-251) was 11.5 µM and the GI50 (SW-620) was 22.1 µM. For the same molecule, the GI50 (OVCAR-3) was 19 µM, the GI50 (HCT-116) was 21.2 µM and the GI50 (SN12C) was 12 µM. The GI50 (COLO 205) was 24.9 µM, the GI50 (CAKI-1) was 11.8 µM and the GI50 (EKVX) was 0.3 µM. For the same molecule, the GI50 (SK-MEL-2) was 24.4 µM, the GI50 (DU-145) was 29.8 µM and the GI50 (Malme-3M) was 12.5 µM. The GI50 (SF-268) was 11.7 µM, the GI50 (OVCAR-4) was 18.5 µM and the GI50 (HOP-92) was 25.5 µM. The GI50 (HL-60(TB)) was 22 µM, the GI50 (BT-549) was 22.5 µM and the GI50 (NCI-H522) was 18.7 µM. For the same molecule, the GI50 (OVCAR-8) was 43.6 µM, the GI50 (IGROV-1) was 24 µM and the GI50 (MOLT-4) was 39.8 µM. For the same molecule, the GI50 (SK-MEL-28) was 15.8 µM, the GI50 (HCT-15) was 3.8 µM and the GI50 (A549) was 34.5 µM. The GI50 (SNB-19) was 36.4 µM, the GI50 (SK-MEL-5) was 16.5 µM and the GI50 (T47D) was 9.3 µM. The IC50 (MT4) was 4 µM, the GI50 (ACHN) was 11 µM and the GI50 (SF-295) was 32.1 µM. It also gave a GI50 (KM12) of 7.5 µM, a GI50 (UO-31) of 23.5 µM and a GI50 (MDA-MB-435) of 14.6 µM. It also gave a GI50 (RXF 393) of 19.2 µM, a GI50 [2] of 12.4 µM and a GI50 (NCI-H322M) of 17.6 µM. The GI50 (786-0) was 18 µM, the GI50 (TK-10) was 12.1 µM and the GI50 (K562) was 9.1 µM. The GI50 (MCF7) was 1.7 µM.

Reference: ChEMBL document CHEMBL1138555, “N-acylated and N,N'-diacylated imidazolidine-2-thione derivatives and N,N'-diacylated tetrahydropyrimidine-2(1H)-thione analogues: synthesis and antiproliferative activity” (Eur J Med Chem, 2009)
